The values that follow come from ChEMBL document CHEMBL3616430, “Discovery, synthesis and biochemical profiling of purine-2,6-dione derivatives as inhibitors of the human poly(A)-selective ribonuclease Caf1” (Bioorg Med Chem Lett, 2015).

The target in experiment [1] is CCR4-NOT transcription complex subunit 6 (Homo sapiens) (UniProt Q9ULM6). The experiment in a line: Inhibition of Ccr4 (unknown origin) at 10 uM by fluorescence-based assay. Summed up:
(§1)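 Fluorescence-based ribonuclease activity assay with Ccr4, using one compound concentration per reaction (30, 10 or 3 μM, as in each line). The reactions compared were a no-enzyme control, a complete reaction with enzyme, and a complete reaction plus compound. Data are shown with standard deviation error bars.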

The target is the same in experiment [2]. The experiment in a line: Inhibition of Ccr4 (unknown origin) at 30 uM by fluorescence-based assay. The essentials: as §1
The target is the same in experiment [3]. Kind of experiment: Inhibition of Ccr4 (unknown origin) at 3 uM by fluorescence-based assay. The essentials: as §1

Active and inactive are the calls of the source. The calls are words filed in the database; no cut-off is given here.

Sequence of CCR4-NOT transcription complex subunit 6 (Homo sapiens) (Q9ULM6 whole entry, one chain of several): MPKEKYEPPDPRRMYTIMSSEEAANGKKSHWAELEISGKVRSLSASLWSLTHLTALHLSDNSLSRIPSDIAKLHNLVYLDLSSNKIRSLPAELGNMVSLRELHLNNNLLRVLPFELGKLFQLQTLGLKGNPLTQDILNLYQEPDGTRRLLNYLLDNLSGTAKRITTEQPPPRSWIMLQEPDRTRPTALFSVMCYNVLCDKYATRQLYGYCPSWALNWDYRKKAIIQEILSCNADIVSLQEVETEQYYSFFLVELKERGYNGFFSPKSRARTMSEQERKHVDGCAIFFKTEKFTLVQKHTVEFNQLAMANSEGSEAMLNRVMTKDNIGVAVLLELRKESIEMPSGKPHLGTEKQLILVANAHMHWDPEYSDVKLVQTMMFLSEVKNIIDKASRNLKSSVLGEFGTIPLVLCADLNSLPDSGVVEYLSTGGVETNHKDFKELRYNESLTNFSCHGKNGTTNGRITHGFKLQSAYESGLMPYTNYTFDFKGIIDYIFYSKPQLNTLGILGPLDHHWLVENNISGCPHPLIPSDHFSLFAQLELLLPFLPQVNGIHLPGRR

For `O=c1[nH]c2ncn(CCc3ccccc3)c2c(=O)n1O`, the inhibition result in experiment [1] was “inactive”.

On to `O=c1[nH]c2ncn(Cc3ccccn3)c2c(=O)n1O`, for which, in experiment [2], the inhibition entry is “inactive”.

On to `CCn1c(=O)n(O)c(=O)c2c1ncn2CCc1ccccc1`, for which, in experiment [2], the inhibition result is “inactive”. The same measure, in the same setting: the entry for `CCCCCn1c(=O)n(O)c(=O)c2c1ncn2CCc1ccccc1` is “inactive”; for `O=c1[nH]c2ncn(Cc3ccncc3)c2c(=O)n1O` it is “inactive”. For `O=c1[nH]c2ncn(C3CCCCC3)c2c(=O)n1O`, in experiment [2], the inhibition entry is “inactive”.

Take `O=c1[nH]c2ncn(Cc3cccnc3)c2c(=O)n1O`: the inhibition entry in experiment [2] was “inactive”. `Cn1c(=O)n(O)c(=O)c2c1ncn2CCc1ccccc1`: in experiment [2], the inhibition result was “inactive”. Still for that read-out and setting: the entry for `O=c1[nH]c2ncn(Cc3ccccc3)c2c(=O)n1O` is “inactive”; for `CCCCCCCCCn1c(=O)n(O)c(=O)c2c1ncn2CCc1ccccc1` it is “inactive”. Same read-out and setting: the entry for `O=c1c2c(ncn2CCc2ccccc2)n(CCCc2ccccc2)c(=O)n1O` is “inactive”. On to `CC(C)CCCn1c(=O)n(O)c(=O)c2c1ncn2CCc1ccccc1`, for which the inhibition entry in experiment [3] is “inactive”. `O=c1[nH]c2ncn(CCc3cccs3)c2c(=O)n1O`: the inhibition entry in experiment [1] is “inactive”. Consider `CN(C)CCCn1c(=O)n(O)c(=O)c2c1ncn2CCc1ccccc1`, for which the inhibition entry in experiment [3] was “inactive”. Regarding `O=c1[nH]c2ncn(CCOc3ccccc3)c2c(=O)n1O`, the inhibition entry in experiment [1] is “inactive”. The same measure, in the same setting: the entry for `O=c1[nH]c2ncn(CCc3ccccn3)c2c(=O)n1O` is “inactive”.
